From PMC5701662 (Bioorganic & medicinal chemistry letters, 2017)
Entries after “also recorded” stand apart in the source; their conditions may differ.

Legend:
SMN2 expression [1] = experiment: SMN2-luciferase reporter assay; type: cell-based; settings: for activity in the luciferase reporter assay (in words): SAR statements in the text
Outline: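 Reporter cells carrying the SMN2-luciferase construct were exposed to test compound at 0.1–50 μM, with DMSO (0.1%) controls. Luciferase signal gave dose-response curves, from which EC50 and percent maximum increase in SMN2 expression were taken. Values are mean ± S.E.M.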

aqueous solubility = type: physicochemical
[2] = stability in mouse microsomes; type: in vitro ADME
[3] = system: SMN1-luciferase construct; experiment: SMN1-luciferase construct expression; type: cell-based
[4] = system: SMN-luciferase reporter transcripts; experiment: qRT-PCR analysis of SMN-luciferase reporter transcripts; type: cell-based; settings: 24 hours required for full activation
SMNΔ7 mice = experiment: preliminary efficacy study in SMNΔ7 mice; type: in vivo, mouse; settings: 20 mg/kg i.p. once daily from PND 2, compared to vehicle
SMN2 expression [5] = settings: hit compounds from high-throughput screening; cited from earlier work

SMILES | activity in the luciferase reporter assay (in words) (SMN2 expression [1]) | EC50 (SMN2 expression [1]) [µM] | further results
COc1cc2c(c(OC)c1OC)C(c1cc(Cl)ccc1F)NC(=O)N2 (centres unmarked) [9a] | improved potency and efficacy; also recorded: very promising activity |  | SMN-luciferase protein expression from the SMN2-luciferase construct (SMN2 expression [1]; secondary characterisation): increased SMN-luciferase protein expression; aqueous solubility (in words) (aqueous solubility): improved aqueous solubility; stability in mouse microsomes (in words) [2]: promising stability; SMN-luciferase protein expression from the SMN1-luciferase construct [3]: increased SMN-luciferase protein expression; amount of exon 7 included transcripts [4]: corresponding increase; amount of total SMN-luciferase reporter transcripts [4]: increased; ability to right themselves (SMNΔ7 mice): increase in the ability to right themselves
COc1cc2c(c(OC)c1OC)C(c1cc(C#N)ccc1F)CC(=O)N2 (centres unmarked) [5g] | not active | > 50 | 
COc1cc2c(c(OC)c1OC)C(c1ccc(F)cc1)NC(=O)N2 (centres unmarked) [9e] | retained some activity |  | 
COc1ccc(Cl)cc1C1NC(=O)Nc2cc(OC)c(OC)c(OC)c21 (centres unmarked) [9r] | activity was restored |  | 
COc1ccc(C2NC(=O)Nc3cc(OC)c(OC)c(OC)c32)cc1 (centres unmarked) [9j] |  | > 50 | 
COc1cc2c(c(OC)c1OC)C(c1ccc(Cl)cc1)NC(=O)N2 (centres unmarked) [9g] | retained some activity |  | 
COc1cc2c(c(OC)c1OC)C(c1ccccc1F)CC(=O)N2 (centres unmarked) [5c] | complete loss in activity | > 50 | 
COc1cc2c(c(OC)c1OC)C(c1cc(Cl)ccc1F)=NCC(=O)N2 [compound 14] | retained potency similar to the lead 2, although its efficacy was reduced |  | 
COc1cc2c(c(OC)c1OC)C(c1ccc(F)c(F)c1)CC(=O)N2 (centres unmarked) [5l] | inactive | > 50 | 
COc1cc2c(c(OC)c1OC)C(c1cc(F)ccc1F)CC(=O)N2 (centres unmarked) [5f] | not active | > 50 | 
COc1cc2[nH]c(=O)nc(-c3cc(Cl)ccc3F)c2c(OC)c1OC [compound 13] | inactive |  | 
COc1cc2c(c(OC)c1OC)C(c1cccc(F)c1)NC(=O)N2 (centres unmarked) [9d] | retained some activity |  | 
COc1cc2c(c(OC)c1OC)C(c1ccc(Cl)c(Cl)c1)CC(=O)N2 (centres unmarked) [5m] | inactive | > 50 | 
COc1cc2c(c(OC)c1OC)C(c1cc(C#N)ccc1F)NC(=O)N2 (centres unmarked) [9m] | inactive | > 50 | 
COc1cc2c(c(OC)c1)C(c1cc(Br)ccc1F)CC(=O)N2 (centres unmarked) [5b] | complete loss of activity |  | 
COc1cc2c(c(OC)c1OC)C(c1ccccc1Cl)NC(=O)N2 (centres unmarked) [9f] |  | > 50 | 
COc1cc2c(c(OC)c1OC)C(c1cc(Br)ccc1F)CC(=O)N2 (centres unmarked) [compound 2] |  |  | increase in expression of SMN2 (SMN2 expression [5]): 2 fold
COc1ccc(F)c(C2NC(=O)Nc3cc(OC)c(OC)c(OC)c32)c1 (centres unmarked) [9o] | inactive | > 50 | 
COc1cc2c(c(OC)c1OC)C(C)(c1cc(Cl)ccc1F)OCC(=O)N2 (centres unmarked) [compound 23] | not tolerated |  | 

SMILES | activity in the luciferase reporter assay (in words) (SMN2 expression [1]) | EC50 (SMN2 expression [1]) [µM] | further results
CCCN1C(=O)Nc2cc(OC)c(OC)c(OC)c2C1c1cccc(Cl)c1 (centres unmarked) [9c] | inactive; also recorded: partial, but not a complete, loss in activity |  | 
COc1cc2c(c(OC)c1OC)C(c1cc(Br)ccc1F)CC(=O)N2C (centres unmarked) [6a] | inactive |  | 
COc1ccccc1C1NC(=O)Nc2cc(OC)c(OC)c(OC)c21 (centres unmarked) [9h] |  | > 50 | 
COc1cc2c(c(OC)c1OC)C(c1cc(Cl)ccc1F)OCC(=O)N2 (centres unmarked) [compound 19] | improved potency and efficacy |  | aqueous solubility (in words) (aqueous solubility): improved aqueous solubility; stability in mouse microsomes (in words) [2]: poor
COc1cc2c(c(OC)c1OC)C(c1cc(C(N)=O)ccc1F)CC(=O)N2 (centres unmarked) [5i] | not active | > 50 | 
COc1cc2c(c(OC)c1OC)C(c1cccc(Br)c1)CC(=O)N2 (centres unmarked) [5d] | complete loss in activity | > 50 | 
COc1cc2c(c(OC)c1OC)C(c1cc([N+](=O)[O-])ccc1F)CC(=O)N2 (centres unmarked) [5h] | not active | > 50 | 
COc1cc2c(c(OC)c1OC)C(c1ccc(Cl)cc1F)NC(=O)N2 (centres unmarked) [9p] | tolerated |  | 
COc1cc2c(c(OC)c1OC)C(c1cc(Br)ccc1F)C(C)C(=O)N2 (centres unmarked) [6b] | inactive |  | 
COc1ccc2c(c1OC)C(c1cc(Br)ccc1F)CC(=O)N2 (centres unmarked) [5a] | complete loss of activity |  | 
COc1cc2c(c(OC)c1OC)C(c1cc(Cl)ccc1F)OC(=O)N2 (centres unmarked) [compound 16] | encouraging activity |  | 
COc1cc2c(c(OC)c1OC)C(c1cc(F)ccc1F)NC(=O)N2 (centres unmarked) [9n] | less active |  | 
COc1cc2c(c(OC)c1OC)C(c1cc(Cl)ccc1F)OCC(=O)N2C (centres unmarked) [compound 21] | not tolerated |  | 
CC(C)c1cc(C(=O)Nc2ccc(F)c(Cl)c2)no1 [compound 1] |  |  | increase in expression of SMN2 (SMN2 expression [5]): 2 fold
COc1cc2c(c(OC)c1OC)C(c1cc(-c3ccccc3)ccc1F)NC(=O)N2 (centres unmarked) [9l] | inactive | > 50 | 
COc1cc2c(c(OC)c1OC)C(c1ccccc1F)N(C)C(=O)N2 (centres unmarked) [9b] | less active; also recorded: partial, but not a complete, loss in activity | 10 | Emax (SMN2 expression [1]; read-out: percent maximum increase in SMN2 expression): 100%
COc1cc(Cl)ccc1C1NC(=O)Nc2cc(OC)c(OC)c(OC)c21 (centres unmarked) [9q] | activity was restored |  | 
COc1cc2c(c(OC)c1OC)C(c1ccc(Cl)cc1Cl)CC(=O)N2 (centres unmarked) [5k] | inactive | > 50 | 
COc1cc2c(c(OC)c1OC)C(c1cccc(Cl)c1Cl)CC(=O)N2 (centres unmarked) [5j] | inactive | > 50 | 
